Measurements reported in PMC9283305 (Nitric oxide : biology and chemistry, 2022).
Like-named read-outs stand apart in the source and are kept apart here.

How the values were obtained:
[1] = cited from earlier work
[2] = 37°C, 100 mM sodium phosphate, pH 7.4; cited from earlier work
[3] = 37°C, 100 mM sodium phosphate, pH 7.4; cited from earlier work; remark: listed apart in the source
[4] = Autoxidation of the ferrous-dioxygen; assay type: biochemical, human
Outline: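 Human Cygb WT and mutants were His-tagged, expressed in SoluBL21 cells and purified on Ni-NTA. Fe(II)-O2 was formed by excess dithionite reduction, then G25 gel filtration in aerobic buffer, mixed with prewarmed buffer at 37 °C and followed spectrally for 30–60 min. For two surface mutants, deoxy protein was made in a glovebox, desalted anaerobically and mixed 4:1 with O2-saturated buffer; read at 1 spectrum/s for 1000 s. At least triplicate; mean ± SD.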

[5] = Nitrite reduction to NO by ferrous globins in the presence of excess dithionite; assay type: biochemical, human; details: for Nitrite reductase reaction rate constant: 37°C, 100 mM sodium phosphate, pH 7.4, excess dithionite
Outline: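 Ran in 100 mM sodium phosphate, pH 7.4, 37 °C, with 2.5 mM dithionite to keep heme ferrous and remove O2. Globin (2–10 μM) was mixed with nitrite, typically 1–10 mM, or 250 μM–2 mM for distal-His mutants. Spectra were read over 350–700 nm and fit single-exponential; rate constants came from the nitrite series. At least triplicate, with ≥2 protein batches; mean ± SD.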

[6] = Oleic acid; assay type: binding, human
Outline: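 Oleate was titrated into ferric distal-His mutant globins with imidazole present: 250 μM, or a series of imidazole levels. Difference spectra were taken by subtracting the initial spectrum. The absorbance difference at the wavelength of largest change was fit against oleate concentration to give an apparent KD. Buffer was 100 mM sodium phosphate, pH 7.4, 25 °C.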

[7] = 37°C, 100 mM sodium phosphate, pH 7.4
[8] = 37°C, 100 mM sodium phosphate, pH 7.4, decay fit to a two-exponential equation

Nitrite reductase reaction rate constant [5] [M⁻¹ s⁻¹] | Molecule | Autoxidation rate [4, 7] [min⁻¹] | further results
– | zebrafish Cygb1: zebrafish cytoglobin 1, a five-coordinate native globin (protein, UniProt Q8UUR3 1-174, looked up) Cytoglobin-1: MEGDGGVQLTQSPDSLTEEDVCVIQDTWKPVYAERDNAGVAVLVRFFTNFPSAKQYFEHFRELQDPAEMQQNAQLKEHGQRVLNALNTLVENLRDADKLNTIFNQMGKSHALRHKVDPVYFKILAGVILEVLVEAFPQCFSPAEVQSSWSKLMGILYWQMNRVYAEVGWENSKK | – | Lipid binding [1]: do not show appreciable lipid binding
– | Neuroglobin Wild-type: wild-type human neuroglobin (protein, UniProt Q9NPG2 1-151, looked up) Neuroglobin: MERPEPELIRQSWRAVSRSPLEHGTVLFARLFALEPDLLPLFQYNCRQFSSPEDCLSSPEFLDHIRKVMLVIDAAVTNVEDLSSLEEYLASLGRKHRAVGVKLSSFSTVGESLLYMLEKCLGPAFTPATRAAWSQLYGAVVQAMSRGWDGE | – | Nitrite reductase reaction rate constant [2]: 0.52 ± 0.19^d M^−1s^−1; Autoxidation rate [3]: 0.23 ± 0.03^b min^−1
302 ± 55 | Neuroglobin H64L: His-tagged neuroglobin distal histidine His64(E7) to Leu mutant (protein, UniProt Q9NPG2 1-151, looked up, variant H64L) Neuroglobin: MERPEPELIRQSWRAVSRSPLEHGTVLFARLFALEPDLLPLFQYNCRQFSSPEDCLSSPEFLDLIRKVMLVIDAAVTNVEDLSSLEEYLASLGRKHRAVGVKLSSFSTVGESLLYMLEKCLGPAFTPATRAAWSQLYGAVVQAMSRGWDGE | 0.010 ± 0.004 | –
– | Neuroglobin H64Q: human neuroglobin distal histidine His64(E7) to Gln mutant (protein, UniProt Q9NPG2 1-151, looked up, variant H64Q) Neuroglobin: MERPEPELIRQSWRAVSRSPLEHGTVLFARLFALEPDLLPLFQYNCRQFSSPEDCLSSPEFLDQIRKVMLVIDAAVTNVEDLSSLEEYLASLGRKHRAVGVKLSSFSTVGESLLYMLEKCLGPAFTPATRAAWSQLYGAVVQAMSRGWDGE | – | Nitrite reductase reaction rate constant [2]: 387 ± 21^d M^−1s^−1; Autoxidation rate [3]: 0.010 ± 0.002^b min^−1
– | Neuroglobin H64A: human neuroglobin distal histidine His64(E7) to Ala mutant (protein, UniProt Q9NPG2 1-151, looked up, variant H64A) Neuroglobin: MERPEPELIRQSWRAVSRSPLEHGTVLFARLFALEPDLLPLFQYNCRQFSSPEDCLSSPEFLDAIRKVMLVIDAAVTNVEDLSSLEEYLASLGRKHRAVGVKLSSFSTVGESLLYMLEKCLGPAFTPATRAAWSQLYGAVVQAMSRGWDGE | – | Nitrite reductase reaction rate constant [2]: 1120 ± 140^d M^−1s^−1; Autoxidation rate [3]: 0.066 ± 0.005^b min^−1
– | Neuroglobin H64W: human neuroglobin distal histidine His64(E7) to Trp mutant (protein, UniProt Q9NPG2 1-151, looked up, variant H64W) Neuroglobin: MERPEPELIRQSWRAVSRSPLEHGTVLFARLFALEPDLLPLFQYNCRQFSSPEDCLSSPEFLDWIRKVMLVIDAAVTNVEDLSSLEEYLASLGRKHRAVGVKLSSFSTVGESLLYMLEKCLGPAFTPATRAAWSQLYGAVVQAMSRGWDGE | – | Nitrite reductase reaction rate constant [2]: 7.6 ± 1.3^d M^−1s^−1; Autoxidation rate [3]: 0.076 ± 0.006^b min^−1
1100 ± 100 | H81A: human cytoglobin distal histidine His81(E7) to Ala mutant (protein, UniProt Q8WWM9 1-190, looked up, variant H81A) Cytoglobin: MEKVPGEMEIERRERSEELSEAERKAVQAMWARLYANCEDVGVAILVRFFVNFPSAKQYFSQFKHMEDPLEMERSPQLRKAACRVMGALNTVVENLHDPDKVSSVLALVGKAHALKHKVEPVYFKILSGVILEVVAEEFASDFPPETQRAWAKLRGLIYSHVTAAYKEVGWVQQVPNATTPPATLPSSGP | 0.094 ± 0.038 | Nitrite reductase reaction rate constant ([5]; listed as His81Ala): up to 1100 M^−1s^−1; Fold increase in nitrite reduction rate constant versus Cygb WT [5]: up to 1000 fold
0.65 ± 0.14 | K116E: human cytoglobin surface mutant Lys116 to Glu (protein, UniProt Q8WWM9 1-190, looked up, variant K116E) Cytoglobin: MEKVPGEMEIERRERSEELSEAERKAVQAMWARLYANCEDVGVAILVRFFVNFPSAKQYFSQFKHMEDPLEMERSPQLRKHACRVMGALNTVVENLHDPDKVSSVLALVGKAHALEHKVEPVYFKILSGVILEVVAEEFASDFPPETQRAWAKLRGLIYSHVTAAYKEVGWVQQVPNATTPPATLPSSGP | 0.366 ± 0.057 | –
0.90 ± 0.30 | R84E: human cytoglobin surface mutant Arg84 to Glu (protein, UniProt Q8WWM9 1-190, looked up, variant R84E) Cytoglobin: MEKVPGEMEIERRERSEELSEAERKAVQAMWARLYANCEDVGVAILVRFFVNFPSAKQYFSQFKHMEDPLEMERSPQLRKHACEVMGALNTVVENLHDPDKVSSVLALVGKAHALKHKVEPVYFKILSGVILEVVAEEFASDFPPETQRAWAKLRGLIYSHVTAAYKEVGWVQQVPNATTPPATLPSSGP | – | Autoxidation rate constant for the fast phase [4, 8]: 2.362 ± 0.359^c min^−1; Autoxidation rate constant for the slower phase [4, 8]: 0.303 ± 0.037 min⁻¹; Share of the autoxidation decay accounted for by the fast phase ([4]; 37°C, 100 mM sodium phosphate, pH 7.4, two-exponential fit): 73 ± 12%; Fold increase in autoxidation rate constant as compared to WT ([4]; versus WT cytoglobin): roughly 10 fold
3.76 ± 0.85 | V105Y: human cytoglobin hydrophobic surface patch mutant Val105 to Tyr (protein, UniProt Q8WWM9 1-190, looked up, variant V105Y) Cytoglobin: MEKVPGEMEIERRERSEELSEAERKAVQAMWARLYANCEDVGVAILVRFFVNFPSAKQYFSQFKHMEDPLEMERSPQLRKHACRVMGALNTVVENLHDPDKVSSYLALVGKAHALKHKVEPVYFKILSGVILEVVAEEFASDFPPETQRAWAKLRGLIYSHVTAAYKEVGWVQQVPNATTPPATLPSSGP | 0.107 ± 0.018 | Fold increase in nitrite reduction rate constant versus Cygb WT [5]: 3 fold
1.24 ± 0.18 | T91D: human cytoglobin mutant Thr91 to Asp (protein, UniProt Q8WWM9 1-190, looked up, variant T91D) Cytoglobin: MEKVPGEMEIERRERSEELSEAERKAVQAMWARLYANCEDVGVAILVRFFVNFPSAKQYFSQFKHMEDPLEMERSPQLRKHACRVMGALNDVVENLHDPDKVSSVLALVGKAHALKHKVEPVYFKILSGVILEVVAEEFASDFPPETQRAWAKLRGLIYSHVTAAYKEVGWVQQVPNATTPPATLPSSGP | 0.062 ± 0.005 | –
0.66 ± 0.18 | L108Q: human cytoglobin hydrophobic surface patch mutant Leu108 to Gln (protein, UniProt Q8WWM9 1-190, looked up, variant L108Q) Cytoglobin: MEKVPGEMEIERRERSEELSEAERKAVQAMWARLYANCEDVGVAILVRFFVNFPSAKQYFSQFKHMEDPLEMERSPQLRKHACRVMGALNTVVENLHDPDKVSSVLAQVGKAHALKHKVEPVYFKILSGVILEVVAEEFASDFPPETQRAWAKLRGLIYSHVTAAYKEVGWVQQVPNATTPPATLPSSGP | 0.116 ± 0.051 | –
10.7 ± 2.1 | H81W: human cytoglobin distal histidine His81(E7) to Trp mutant (protein, UniProt Q8WWM9 1-190, looked up, variant H81W) Cytoglobin: MEKVPGEMEIERRERSEELSEAERKAVQAMWARLYANCEDVGVAILVRFFVNFPSAKQYFSQFKHMEDPLEMERSPQLRKWACRVMGALNTVVENLHDPDKVSSVLALVGKAHALKHKVEPVYFKILSGVILEVVAEEFASDFPPETQRAWAKLRGLIYSHVTAAYKEVGWVQQVPNATTPPATLPSSGP | 0.135 ± 0.034 | –
210 ± 44 | H81Q: human cytoglobin distal histidine His81(E7) to Gln mutant (protein, UniProt Q8WWM9 1-190, looked up, variant H81Q) Cytoglobin: MEKVPGEMEIERRERSEELSEAERKAVQAMWARLYANCEDVGVAILVRFFVNFPSAKQYFSQFKHMEDPLEMERSPQLRKQACRVMGALNTVVENLHDPDKVSSVLALVGKAHALKHKVEPVYFKILSGVILEVVAEEFASDFPPETQRAWAKLRGLIYSHVTAAYKEVGWVQQVPNATTPPATLPSSGP | 0.019 ± 0.005 | Change of oleic acid binding (apparent KD) in the presence of imidazole ([6]; several saturating concentrations of imidazole (Figure 5)): slight upwards trend
76 ± 16 | H81L: human cytoglobin distal histidine His81(E7) to Leu mutant (protein, UniProt Q8WWM9 1-190, looked up, variant H81L) Cytoglobin: MEKVPGEMEIERRERSEELSEAERKAVQAMWARLYANCEDVGVAILVRFFVNFPSAKQYFSQFKHMEDPLEMERSPQLRKLACRVMGALNTVVENLHDPDKVSSVLALVGKAHALKHKVEPVYFKILSGVILEVVAEEFASDFPPETQRAWAKLRGLIYSHVTAAYKEVGWVQQVPNATTPPATLPSSGP | 0.314 ± 0.043 | Fold increase in oleic acid KD versus WT ([6]; versus Cygb WT): 4 fold; Nitrite reduction rate relative to Ngb H64L ([5]; relative to the Ngb H64L rate): about 25%
